Data reported in ChEMBL document CHEMBL2311323, “Synthesis and biological evaluation of N-alkyl-N-(4-methoxyphenyl)pyridin-2-amines as a new class of tubulin polymerization inhibitors” (Bioorg Med Chem, 2013).
pIC50: −log10 of the molar value.

Columns and labels:
[1] = test system: DU-145; assay: Growth inhibition of human DU145 cells by SRB assay; type: functional
Summary of the method: (§1)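 Sulforhodamine B staining of human tumor cell lines: A-549 lung carcinoma, KB nasopharyngeal epidermoid carcinoma, P-gp-expressing vincristine-resistant KB (KBVIN) and DU145 prostate cancer. GI50 is the molar concentration giving 50% growth inhibition, reported as mean ± SD from at least triplicate runs.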

[2] = test system: KB; assay: Growth inhibition of human KB cells by SRB assay; type: functional; summary of the method: as §1
[3] = Growth inhibition of human KBVIN cells by SRB assay; type: functional; summary of the method: as §1
[4] = test system: A549; assay: Growth inhibition of human A549 cells by SRB assay; type: functional; summary of the method: as §1
[5] = test system: KB; assay: Growth inhibition of human KB cells at 20 ug/mL by SRB assay; type: functional; settings: read-out: GI; summary of the method: as §1
[6] = test system: A549; assay: Growth inhibition of human A549 cells at 20 ug/mL by SRB assay; type: functional; settings: read-out: GI; summary of the method: as §1
[7] = Growth inhibition of human KBVIN cells at 20 ug/mL by SRB assay; type: functional; settings: read-out: GI; summary of the method: as §1
[8] = test system: DU-145; assay: Growth inhibition of human DU145 cells at 20 ug/mL by SRB assay; type: functional; settings: read-out: GI; summary of the method: as §1
[9] = molecular target: Tubulin (Homo sapiens) (UniProt P68371+Q9H4B7+P0DPH7+P68366+Q13509+Q71U36+P04350+Q3ZCM7+P07437+P68363+Q9BQE3+Q6PEY2+Q13885+Q9BVA1+Q9BUF5); assay: Inhibition of [3H]colchicine binding to tubulin (unknown origin) at 5 uM incubated for 10 mins at 37 degC; type: protein-complex assay
[10] = molecular target: Tubulin; assay: Inhibition of tubulin assembly (unknown origin) pre-incubated with compound for 15 mins before GTP addition measured after 20 mins at 30 degC post GTP addition by turbidimetry; type: protein-complex assay, Homo sapiens
Summary of the method: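 Turbidity at 350 nm. Tubulin at 1.0 mg/mL (10 µM) was preincubated with varying compound concentrations for 15 min at 30 °C without GTP. Samples were chilled on ice and 0.4 mM GTP added, then moved to 0 °C cuvettes. After a rapid jump to 30 °C, assembly was followed for 20 min. IC50 is the concentration halving the turbidity increase relative to control.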

Row | SMILES | GI50 [1] | GI50 [2] | GI50 [4] | inhibition [9] | pIC50 [10] | GI50 [3] | inhibition of growth at 20 µg/mL [5] | inhibition of growth at 20 µg/mL [6] | inhibition of growth at 20 µg/mL [7] | inhibition of growth at 20 µg/mL [8]
1 | CN(c1ccc(OC(F)(F)F)cc1)c1nc(Cl)ccc1[N+](=O)[O-] | – | – | – | – | – | – | < 50% | < 50% | < 50% | < 50%
2 | CNc1ccc([N+](=O)[O-])c(N(C)c2ccc(OC)cc2)n1 | 4.45 µM | 4.53 µM | 4.5 µM | – | – | 9.63 µM | – | – | – | –
3 | COC(=O)c1ccc(N(C)c2nc(Cl)ccc2[N+](=O)[O-])cc1 | 2.22 µM | 2.89 µM | 3 µM | – | – | 2.87 µM | – | – | – | –
4 | CN(c1ccc(C#N)cc1)c1nc(Cl)ccc1[N+](=O)[O-] | 21.4 µM | 22.1 µM | 24 µM | – | – | 27 µM | – | – | – | –
5 | COc1ccc(N(C)c2nc(C(F)(F)F)ccc2C(=O)O)cc1 | – | – | – | – | – | – | < 50% | < 50% | < 50% | < 50%
6 | CNC(=O)c1ccc(C(F)(F)F)nc1N(C)c1ccc(OC)cc1 | – | – | – | – | – | – | < 50% | < 50% | < 50% | < 50%
7 | COc1ccc(N(C)c2nc(Cl)ccc2C(=O)O)cc1 | – | – | – | – | – | – | < 50% | < 50% | < 50% | < 50%
8 | CNC(=O)c1ccc(Cl)nc1N(C)c1ccc(OC)cc1 | – | – | – | – | – | – | < 50% | < 50% | < 50% | < 50%
9 | COc1cc(N(C)c2nc(Cl)ccc2[N+](=O)[O-])cc(OC)c1OC | – | – | – | – | – | – | < 50% | < 50% | < 50% | < 50%
10 | COc1ccc(N(C)c2nc(C(F)(F)F)ccc2-c2nnnn2C)cc1 | 1.16 µM | 1.47 µM | 1.82 µM | – | – | 1.26 µM | – | – | – | –
11 | C=CCN(c1ccc(OC)cc1)c1nc(Cl)ccc1[N+](=O)[O-] | 2.69 µM | 2.61 µM | 3.33 µM | – | – | 3.15 µM | – | – | – | –
12 | COc1ccc(N(C)c2nc(C(F)(F)F)ccc2C#N)cc1 | 10.7 µM | 15.3 µM | 7.21 µM | – | – | 7.91 µM | – | – | – | –
13 | CCOC(=O)c1ccc(Cl)nc1N(C)c1ccc(OC)cc1 | 1.43 µM | 1.8 µM | 1.81 µM | – | – | 1.43 µM | – | – | – | –
14 | COc1ccc(N(c2nc(Cl)ccc2[N+](=O)[O-])C2CCCC2)cc1 | – | – | – | – | – | – | < 50% | < 50% | < 50% | < 50%
15 | COc1ccc(N(C)c2nc(C(F)(F)F)ccc2C(=O)OC(C)C)cc1 | – | – | – | – | – | – | < 50% | < 50% | < 50% | < 50%
16 | CNc1ccc(C(=O)OC)c(N(C)c2ccc(OC)cc2)n1 | 1.67 µM | 1.36 µM | 3.43 µM | – | – | 0.92 µM | – | – | – | –
17 | COc1ccc(N(C)c2nc(Cl)ccc2CO)cc1 | 1.96 µM | 2.26 µM | 3.25 µM | – | – | 2.12 µM | – | – | – | –
18 | COc1ccc(N(C)c2nc(C(F)(F)F)ccc2-c2nnn[nH]2)cc1 | – | – | – | – | – | – | < 50% | < 50% | < 50% | < 50%

Second part, led by results:

Row | GI50 [1] | GI50 [2] | GI50 [4] | inhibition [9] | pIC50 [10] | SMILES | GI50 [3] | inhibition of growth at 20 µg/mL [5] | inhibition of growth at 20 µg/mL [6] | inhibition of growth at 20 µg/mL [7] | inhibition of growth at 20 µg/mL [8]
19 | 20.4 µM | 22.1 µM | 20.4 µM | – | – | COc1ccc(N(C)c2nc(Cl)ccc2C#N)cc1 | 18.1 µM | – | – | – | –
20 | 2.7 µM | 3.31 µM | 3.27 µM | – | – | COc1ccc(N(C)c2nc(OC)ccc2[N+](=O)[O-])cc1 | 2.83 µM | – | – | – | –
21 | 0.25 µM | 0.33 µM | 0.3 µM | 88% | 5.82 | COCc1ccc(Cl)nc1N(C)c1ccc(OC)cc1 | 0.2 µM | – | – | – | –
22 | 1.71 µM | 1.92 µM | 2.13 µM | – | – | COc1ccc(N(C)c2nc(C(F)(F)F)ccc2CO)cc1 | 1.75 µM | – | – | – | –
23 | 0.25 µM | 0.41 µM | 0.35 µM | 82% | 5.77 | COC(=O)c1ccc(C(F)(F)F)nc1N(C)c1ccc(OC)cc1 | 0.19 µM | – | – | – | –
24 | 1.3 µM | 1.52 µM | 1.46 µM | – | – | CCOC(=O)c1ccc(C(F)(F)F)nc1N(C)c1ccc(OC)cc1 | 1.3 µM | – | – | – | –
25 | 3.35 µM | 2.92 µM | 4.42 µM | – | – | COc1ccc(N(C)c2nc(C)ccc2[N+](=O)[O-])cc1 | 4.19 µM | – | – | – | –
26 | 1.55 µM | 1.78 µM | 2.2 µM | – | – | COc1ccc(N(C)c2nc(Cl)ccc2[N+](=O)[O-])cc1 | 1.86 µM | – | – | – | –
27 | 1.29 µM | 1.64 µM | 1.2 µM | – | – | COCc1ccc(C(F)(F)F)nc1N(C)c1ccc(OC)cc1 | 1.43 µM | – | – | – | –
28 | 0.21 µM | 0.26 µM | 0.23 µM | 80% | 5.85 | COC(=O)c1ccc(Cl)nc1N(C)c1ccc(OC)cc1 | 0.2 µM | – | – | – | –
29 | 0.0065 µM | 0.00777 µM | 0.00818 µM | – | – | CC(=O)O[C@H]1C(=O)[C@@]2(C)[C@H]([C@H](OC(=O)c3ccccc3)[C@]3(O)C[C@H](OC(=O)[C@H](O)[C@@H](NC(=O)c4ccccc4)c4ccccc4)C(C)=C1C3(C)C)[C@]1(OC(C)=O)CO[C@@H]1C[C@@H]2O [PACLITAXEL] | 1.8 µM | – | – | – | –
30 | 11.2 µM | 14.3 µM | 11.8 µM | – | – | COc1ccc(N(C(C)=O)c2nc(Cl)ccc2[N+](=O)[O-])cc1 | 13.9 µM | – | – | – | –
31 | 2.45 µM | 4.01 µM | 3.15 µM | – | – | COC(=O)c1ccc(OC)nc1N(C)c1ccc(OC)cc1 | 4.02 µM | – | – | – | –
32 | 17.8 µM | 14.5 µM | 22 µM | – | – | COc1ccc(N(C)c2nc(Cl)ccc2C(=O)OC(C)C)cc1 | 17.3 µM | – | – | – | –
33 | 15 µM | 16 µM | 18.4 µM | – | – | COc1ccc(N(C)c2nc(Cl)ccc2[N+](=O)[O-])cc1OC | 16.5 µM | – | – | – | –
